Data set [1] is described as follows: Drug metabolism in DMSO assessed as sodium 7-(benzoyloxy)-6-carboxynaphthalene-1-sulfonate metabolite formation at 0.05 mmol incubated for 24 hrs under 419 nm light illumination by 2D-COSY analysis.
The subject of data set [2] is RAW264.7. The data set can be described thus: Antiinflammatory activity in mouse RAW264.7 cells assessed as reduction in LPS-induced TNF-alpha expression at up to 50 uM preincubated for 4 hrs followed by 6 hrs incubation under dark condition and subsequent LPS-stimulation and measured after 1 hr by ELISA. Type of data set: functional, cell-based. An outline of the steps: (§1)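 RAW 264.7 cells seeded at 1.0×10^4/well, 24 h; compound 0.04–50 μM (0.4% DMSO vehicle) for 4 h without light; one plate then given blue LED (66,351 lx) 1 h at 37 °C. Both plates held 6 h dark at 37 °C, then E. coli O127:B8 LPS 1 μg/mL final for 1 h; supernatant TNF-α by mouse ELISA; 3 experiments, 2 technical replicates, mean ± SEM.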

A short description of data set [3]: Drug metabolism in DMSO assessed as sodium 7-(benzoyloxy)-6-carboxynaphthalene-1-sulfonate metabolite formation at 0.05 mmol incubated for 24 hrs under 419 nm light illumination by ESI/APCI-MS analysis.
Data set [4] in a line: Emission property of the compound in 10% FBS supplemented DMEM-F12 medium assessed as excitation wavelength. Type of data set: physicochemical.
Data set [5] is described as follows: Emission property of the compound in DMSO assessed as excited state emission wavelength at 100 uM. Type of data set: physicochemical.
A short description of data set [6]: Drug metabolism in DMSO assessed as sodium 7-(benzoyloxy)-6-carboxynaphthalene-1-sulfonate metabolite formation at […] after 24 hrs illuminated with visible light by 1H-NMR analysis. The essentials:
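Roughly 0.05 mmol compound in 5.0 mL DMSO, under air, irradiated in a photoreactor with 419 nm lamps (2,450 lx) until the lowest-energy absorption band disappeared (~24 h); photoproduct then characterised.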

Data set [7] in a line: Stability of the compound in FBS supplemented DMEM-F12 medium incubated for >= 1 month under dark condition.
A short description of data set [8]: Solubility of the compound in water at < 50 mM. Format: physicochemical. The note with it: buffer.
Data set [9] is described as follows: Drug metabolism in DMSO assessed as sodium 7-(benzoyloxy)-6-carboxynaphthalene-1-sulfonate metabolite formation at 0.05 mmol incubated for 24 hrs under 419 nm light illumination by 13C-NMR analysis.
A short description of data set [10]: Drug metabolism in DMSO assessed as CO release at 0.05 mmol incubated for 24 hrs under 419 nm light illumination.
Data set [11] in a line: Absorption property of the compound in water assessed as absorption wavelength at 100 uM. Type of data set: physicochemical. The note with it: buffer.
Data set [12] is described as follows: Absorption property of the compound in 10% FBS supplemented DMEM-F12 medium assessed as absorption wavelength at 100 uM. Format: physicochemical.
Data set [13] in a line: Emission property of the compound in water assessed as emission wavelength at 100 uM. Format: physicochemical. Conditions: buffer. An outline of the steps:
(§2)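 Emission spectra recorded at 0.1 mM in water, 10 mM PBS pH 7.4, or DMEM/F12K with 10% FBS; excitation 410 nm or 467 nm, slit width 3.0 nm.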

Data set [14] addresses T1, Albumin (Bos taurus, UniProt P02769). The data set can be described thus: Binding affinity to bovine serum albumin at pH 7.4 TRIS buffer by fluorescence based Stern-Volmer plot analysis. Type of data set: ADME. The note with it: cattle, isolated protein. The essentials: (§3)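 Tryptophan fluorescence quench of BSA (1.4 μM) in TRIS buffer pH 7.4 at 295 K, excitation 282 nm, titrated with compound at 0–22.4 μM; data fitted by Stern-Volmer and modified Stern-Volmer plots.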

Data set [15] in a line: Drug metabolism in DMSO assessed as sodium 7-(benzoyloxy)-6-carboxynaphthalene-1-sulfonate metabolite formation at 0.05 mmol incubated for 24 hrs under 419 nm light illumination by HSQC analysis.
The nature of data set [16]: Stability of the compound in DMSO incubated for >= 1 month under dark condition. Format: physicochemical.
The subject of data set [17] is RAW264.7. The data set can be described thus: Dark toxicity against mouse RAW264.7 cells assessed as reduction in cell viability up to 100 uM after 24 hrs by MTT assay. Format: cell-based. Conditions: raw264.7, 24 h. The essentials: (§4)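 RAW 264.7 cells (within 5 passages, phenol-red-free DMEM-F12K, 10% FBS) seeded at 1.0×10^4/well for 24 h, then dosed 0.08–100 μM (≤0.4% DMSO). Light arm: blue LED array (66,351 lx) 1 h, then 23 h more; dark arm kept unlit. MTT 4 h, formazan in DMSO, A560 minus A750, normalised to vehicle; 3 biological × 3 technical replicates, mean ± SEM.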

Data set [18] is described as follows: Stability of the compound in PBS buffer incubated for >= 1 month under dark condition. Type of data set: physicochemical.
Data set [19] in a line: Emission property of the compound in 10% FBS supplemented DMEM-F12 medium assessed as emission wavelength at 100 uM. Type of data set: physicochemical. The essentials: as §2
Data set [20] in a line: Drug metabolism in DMSO assessed as sodium 7-(benzoyloxy)-6-carboxynaphthalene-1-sulfonate metabolite formation at 0.05 mmol incubated for 24 hrs under 419 nm light illumination by HMBC analysis.
A short description of data set [21]: Drug metabolism in mouse RAW264.7 cells assessed as CO release at 50 uM preincubated 4 hrs followed by 1-Ac addition for 30 mins and subsequent 460 nm LED light illumination for 1 hr by Hoechst 33342 dye based fluorescence assay. Type of data set: ADME, cell-based. Conditions: raw264.7, 50 µM. The essentials:
(§5)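 RAW 264.7 cells on chamber slides given 50 μM compound 4 h, then washed 3x with plain medium or left unwashed; Nile red CO sensor 1-Ac 5 μM final (0.2% DMSO) 30 min; blue LED (66,351 lx, 2 cm) 1 h at 37 °C, then 1 h dark at 37 °C; Hoechst 33342 stain; red channel ex 550–600/em 598–660 nm.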

In data set [22] the test system is RAW264.7. The data set can be described thus: Antiinflammatory activity in mouse RAW264.7 cells assessed as reduction in LPS-induced TNF-alpha level up to 1 uM incubated for 4 hrs prior to 460 nm LED light illumination for 1 hr followed by 6 hrs incubation under dark condition and subsequent LPS-stimulation and measured after 1 hr by ELISA. Format: functional, cell-based. The essentials: as §1

The nature of data set [23]: Drug uptake in mouse RAW264.7 cells assessed as extracellular accumulation at 50 uM incubated for 4 hrs under dark condition followed by compound washout by Hoechst 33342 staining based fluorescence inverted microscopic method. Format: ADME, cell-based. The note with it: raw264.7, 4 h. The essentials:
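After 4 h dark incubation of RAW 264.7 cells with 50 μM compound, cells washed with medium containing 10% FBS; pooled washes read by fluorescence (ex 410 nm, slit 3.0 nm) against a 50 μM standard.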

Data set [24] in a line: Solubility of the compound in FBS supplemented DMEM-F12 medium at < 50 mM. Type of data set: physicochemical.
Data set [25] is described as follows: Drug uptake in mouse RAW264.7 cells assessed as intracellular accumulation at 50 uM after 4 hrs by Hoechst 33342 staining based fluorescence inverted microscopic method. Type of data set: ADME, cell-based. Conditions: raw264.7, 4 h. The essentials:
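RAW 264.7 cells seeded at 1.0×10^4 cells/[…] in chamber slides, adhered 24 h, exposed to 50 μM compound (from 25 mM DMSO stock; 0.4% DMSO final) 4 h with minimal light; Hoechst 33342 15 min, three PBS washes; imaged at 20x, blue channel ex 310–390/em 420–470 nm.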

Data set [26] in a line: Absorption property of the compound in pH 7.4 PBS buffer assessed as absorption wavelength at 100 uM. Format: physicochemical. Conditions: pH 7.4, 100 µM.
Data set [27] can be described thus: Drug metabolism in DMSO assessed as sodium 7-(benzoyloxy)-6-carboxynaphthalene-1-sulfonate metabolite formation at 0.05 mmol incubated for 24 hrs under 419 nm light illumination by FTIR analysis.
Data set [28] can be described thus: Stability of the compound in water incubated for >= 1 month under dark condition. Type of data set: physicochemical. Conditions: buffer.
Data set [29] is described as follows: Emission property of the compound in pH 7.4 PBS buffer assessed as excited state emission wavelength at 100 uM. Format: physicochemical. Conditions: pH 7.4, 100 µM.
Data set [30] in a line: Solubility of the compound in PBS buffer at < 50 mM. Format: physicochemical.
The nature of data set [31]: Emission property of the compound in DMSO assessed as tautomeric state emission wavelength at 100 uM. Type of data set: physicochemical.
The target of data set [32] is T1, Albumin. The data set can be described thus: Binding affinity to bovine serum albumin at pH 7.4 TRIS buffer at 1:1 ratio of compound to protein by fluorescence based assay. Type of data set: ADME. Conditions: cattle, isolated protein. The essentials: as §3
Data set [33] in a line: Drug metabolism in mouse RAW264.7 cells assessed as CO release at 50 uM incubated 4 hrs prior to compound washout followed by 1-Ac addition for 30 mins and subsequent 460 nm LED light illumination for 1 hr by Hoechst 33342 dye based fluorescence assay. The note with it: raw264.7, 4 h. Type of data set: ADME, cell-based. The essentials: as §5
The nature of data set [34]: Absorption property of the compound in DMSO assessed as minimum absorption wavelength at 100 uM. Format: physicochemical.
Data set [35] can be described thus: Solubility of the compound in DMSO at < 50 mM. Type of data set: physicochemical.
Data set [36] relates to RAW264.7. The data set can be described thus: Cytotoxicity against mouse RAW264.7 cells assessed as reduction in cell viability up to 100 uM incubated for 1 hr under 460 nm LED light illumination and measured after 23 hrs by MTT assay. Type of data set: cell-based. The note with it: raw264.7, 1 h. The essentials:
as §4

For data set [37], the system named is RAW264.7. The data set can be described thus: Cytotoxicity against mouse RAW264.7 cells assessed as reduction in cell viability incubated for 1 hr under 460 nm LED light illumination and measured after 23 hrs by MTT assay. Format: cell-based. The note with it: for Activity: mouse, raw264.7. An outline of the steps:
as §4

Data set [38] in a line: Absorption property of the compound in DMSO assessed as reduction in absorption wavelength at 0.05 mmol incubated for 14 hrs under 419 nm light illumination. Format: physicochemical.

Activity calls are given as the source filed them. The rule behind the calls is not given here.

T1 sequence (P02769 whole entry): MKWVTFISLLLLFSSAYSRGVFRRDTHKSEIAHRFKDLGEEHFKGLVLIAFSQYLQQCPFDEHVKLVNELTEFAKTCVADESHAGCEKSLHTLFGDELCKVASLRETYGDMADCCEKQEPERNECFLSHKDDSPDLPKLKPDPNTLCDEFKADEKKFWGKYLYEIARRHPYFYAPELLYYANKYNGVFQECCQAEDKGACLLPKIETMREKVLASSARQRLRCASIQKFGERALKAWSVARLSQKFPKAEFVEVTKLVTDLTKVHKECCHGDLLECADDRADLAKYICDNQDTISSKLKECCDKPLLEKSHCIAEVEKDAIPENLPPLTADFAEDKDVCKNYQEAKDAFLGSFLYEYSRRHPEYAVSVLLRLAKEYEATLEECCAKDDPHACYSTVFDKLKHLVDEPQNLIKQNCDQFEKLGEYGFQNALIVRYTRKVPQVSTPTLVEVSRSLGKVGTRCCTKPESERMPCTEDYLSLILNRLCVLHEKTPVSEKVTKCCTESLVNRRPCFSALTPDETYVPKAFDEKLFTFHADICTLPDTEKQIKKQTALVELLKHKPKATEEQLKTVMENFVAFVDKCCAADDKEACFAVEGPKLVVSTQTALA

Take `O=c1c(O)c(-c2ccccc2)oc2cc3c(S(=O)(=O)[O-])cccc3cc12.[Na+]`: the Drug metabolism entry in data set [1], in data set [3], in data set [6], in data set [9], in data set [10] and in [15] was “Metabolite detected” each time. Besides, the Drug metabolism entry in [20] is “Metabolite detected”; in [21] it was “Metabolite_Detected”; in data set [27], “Metabolite detected”; in data set [33], “Metabolite_Detected”. Further, the result in data set [2] and in data set [22] was Active. The Activity in data set [4] is 467 nm; in data set [5] it was 480 nm; in data set [11], 450 to 500 nm; in data set [12], 450 to 500 nm; in [13] it was 560 nm; in data set [17] it was “Non-Toxic”. For the same molecule, the Activity in data set [19] is 600 nm; in data set [26], 450 to 500 nm; in [29], 410 nm; in data set [31], 610 nm; in data set [32], “Active”; in data set [34], 410 nm. Moreover, in [36], the Activity entry is “Non-Toxic”. The Stability entry in data set [7], in [16], in data set [18] and in data set [28] was “Stable” each time. In addition, the solubility result in data set [8], in [24], in data set [30] and in data set [35] was “Soluble” each time. In data set [14], this molecule returned a Ka of 4.1 ×10⁵ /M. The Drug uptake result in data set [23] and in data set [25] was “Not Active” throughout.
Regarding `O=C(Oc1cc2ccccc2cc1C(=O)O)c1ccccc1`, the Activity result in data set [37] is given as “Non-Toxic”.
The same measure, in the same setting: under `O=C(Oc1cc2c(S(=O)(=O)O)cccc2cc1C(=O)O)c1ccccc1` stands “Non-Toxic”.
`O=c1c(O)c(-c2ccccc2)oc2cc3ccccc3cc12`: the outcome in data set [2] and in data set [22] was Active. Besides, the values for the Activity result in data set [38], in data set [17] and in [32] were “Active”, “Non-Toxic” and “Active”, respectively. In data set [37] (Mus musculus, RAW264.7), the concentration for half-maximal inhibition (IC50) came out at 22.4 µM. In addition, the figures for the Drug metabolism entry in [10] and in data set [33] were “Metabolite detected” and “Metabolite_Detected”, respectively. In data set [14], this molecule returned a Ka of 3.2 ×10³ /M. Moreover, the Drug uptake entry in data set [25] is given as “Active”.
